Calls of active or inactive are those of the source. No cut-off for these calls is given here.
Key:
[1] = biological target: T1, 6-phosphofructo-2-kinase/fructose-2,6-bisphosphatase 3 (Homo sapiens, UniProt Q16875); test: Inhibition of human recombinant GST-tagged PFKFB3 expressed in Escherichia coli BL21(DE3) using fructose 6-phosphate as substrate preincubated for 30 mins before substrate addition measured after 60 mins by kinase-glo assay
In short: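 GST-tagged human PFKFB3 was purified on glutathione sepharose. The compound was preincubated with enzyme for 30 min at 30 °C in 40 mM Tris pH 7.5, 20 mM MgCl2, 0.1 mg/mL BSA. ATP and F6P were then added in buffer containing 25 µM ATP and 1.25 mM F6P, for 60 min at 30 °C. Remaining ATP was read by Kinase-Glo luminescence. IC50 came from nonlinear regression, mean ± SD of ≥3 independent experiments.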

[2] = biological target: T1, 6-phosphofructo-2-kinase/fructose-2,6-bisphosphatase 3; conditions: 250 uM
[3] = biological target: T1, 6-phosphofructo-2-kinase/fructose-2,6-bisphosphatase 3; test: Inhibition of PFKFB3 in human HeLa cells assessed as reduction of fructose 2,6-bisphosphate level at IC50 after 8 hrs; format: cell-based
[4] = biological target: T1, 6-phosphofructo-2-kinase/fructose-2,6-bisphosphatase 3; test: Inhibition of PFKFB3 in human HeLa cells assessed as reduction of lactate secretion at IC50 after 8 hrs; format: cell-based
[5] = Solubility of the compound; format: physicochemical
[6] = biological target: T1, 6-phosphofructo-2-kinase/fructose-2,6-bisphosphatase 3; test: Inhibition of PFKFB3 (unknown origin)
[7] = biological target: T1, 6-phosphofructo-2-kinase/fructose-2,6-bisphosphatase 3; test: Inhibition of PFKFB3-mediated glycolysis in human MDA-MB-231 cells assessed as extracellular acidification rate at 10 uM after 60 mins; format: cell-based
In short: (§1)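 MDA-MB-231 cells were seeded at 15,000/well for 24 h, then switched to assay medium in an XF24 analyzer. After 2 baseline readings, compound (10 µM) was injected and ECAR tracked for 2 h. 2-Deoxyglucose (100 mM) was then injected as positive control and ECAR followed 32 min more. ECAR was expressed as % of baseline, with protein measured by BCA after RIPA lysis; n = 3.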

[8] = biological target: T1, 6-phosphofructo-2-kinase/fructose-2,6-bisphosphatase 3; test: Inhibition of PFKFB3-mediated glycolysis in human MDA-MB-231 cells assessed as extracellular acidification rate at 10 uM after 2 hrs; format: cell-based; in short: as §1

T1 sequence (Q16875 whole entry): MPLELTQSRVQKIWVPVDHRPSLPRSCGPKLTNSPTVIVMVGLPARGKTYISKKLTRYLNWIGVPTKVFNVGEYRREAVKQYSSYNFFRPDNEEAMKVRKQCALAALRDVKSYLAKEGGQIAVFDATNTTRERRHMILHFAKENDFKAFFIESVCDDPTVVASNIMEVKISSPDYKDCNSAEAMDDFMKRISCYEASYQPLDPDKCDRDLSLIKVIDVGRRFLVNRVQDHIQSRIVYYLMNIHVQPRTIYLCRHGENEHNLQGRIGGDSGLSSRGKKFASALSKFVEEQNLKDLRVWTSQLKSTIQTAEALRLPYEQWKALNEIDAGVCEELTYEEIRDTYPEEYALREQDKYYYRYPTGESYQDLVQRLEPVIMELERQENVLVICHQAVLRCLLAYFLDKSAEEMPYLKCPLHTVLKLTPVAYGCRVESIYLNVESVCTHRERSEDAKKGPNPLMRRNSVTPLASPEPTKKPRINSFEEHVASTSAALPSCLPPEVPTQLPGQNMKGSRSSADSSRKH

Row | SMILES | IC50 [1] [µM] | further results
1 | NC(=O)CNc1cnn(-c2ccccc2)c(=O)c1Br | > 1000 | 
2 | CC(=O)c1nnn(-c2cnn(CCc3ccccc3)c(=O)c2Br)c1C | 2.6 | 
3 | CC(=O)c1nnn(-c2cnn(Cc3ccccc3)c(=O)c2Br)c1C | 3.4 | 
4 | CC(=O)c1nnn(-c2cnn(Cc3ccc(I)cc3)c(=O)c2Br)c1C | 8.7 | 
5 | O=C(/C=C/c1ccc2ccccc2n1)c1ccncc1 | > 1000 | inhibition [2]: 26%
6 | O=c1c(-c2ccc(O)cc2)coc2c(O)c(O)ccc12 |  | inhibition [3]: 40%; inhibition [4]: > 30%
7 | CC(=O)c1nnn(-c2cnn(-c3ccc(C#N)cc3)c(=O)c2Br)c1C | 8.4 | 
8 | O=C(c1ccncc1)c1cc2c(ccc3ccccc32)[nH]1 |  | solubility [5]: Insoluble; IC50 [6]: > 1000 µM
9 | CCOC(=O)c1cn(-c2cnn(-c3ccccc3)c(=O)c2N2CC3(COC3)C2)nn1 | 55 | 
10 | CC(=O)c1nnn(-c2cnn(-c3ccccc3)c(=O)c2I)c1C | 13 | 
11 | CC(=O)c1nnn(-c2cnn(-c3ccc(Cl)cc3)c(=O)c2Br)c1C | 7 | inhibition [7]: 30%
12 | CC(=O)c1nnn(-c2cnn(-c3ccccc3)c(=O)c2Br)c1C | 7.4 | inhibition [8]: inactive
13 | CC(=O)c1nnn(-c2cnn(Cc3ccccc3)c(=O)c2)c1C | > 10000 | 
14 | O=c1c(Br)c(N2CCOCC2)cnn1-c1ccccc1 | > 1000 | 
15 | CC(=O)c1nnn(-c2cnn(-c3cncnc3)c(=O)c2Br)c1C | 9.6 | inhibition [7]: 30%
16 | CC(=O)c1nnn(-c2cnn(-c3ccccc3)c(=O)c2Cl)c1C | 26 | 
17 | CC(=O)c1nnn(-c2cnn(CCCc3ccccc3)c(=O)c2Br)c1C | 11 | inhibition [7]: 30%
18 | CC(=O)c1nnn(-c2cnn(-c3ccccc3)c(=O)c2C(C)C)c1C | > 500 | 
19 | N#Cc1cccc2c1CCN(c1cnn(-c3ccccc3)c(=O)c1Br)C2 | > 500 | 
20 | O=C(/C=C/c1cccnc1)c1ccncc1 |  | inhibition [8]: inactive; IC50 [6]: 25 µM
21 | CC(=O)c1nnn(-c2cnn(Cc3ccc(NCCN(C)C)cc3)c(=O)c2Br)c1C | > 500 | 
22 | O=c1c(Br)c(NCC2CCCO2)cnn1-c1ccccc1 (stereo unspecified) | > 1000 | 
23 | CC(=O)c1nnn(-c2cnn(-c3ccc(OC(F)(F)F)cc3)c(=O)c2Br)c1C | 9.1 | inhibition [7]: 30%
24 | CCOc1c(-n2nnc(C(C)=O)c2C)cnn(-c2ccccc2)c1=O | > 1000 | 
25 | O=C(O)c1ccc(NS(=O)(=O)c2cccc3ccccc23)cc1O | 27 | IC50 [6]: 27 µM
26 | O=c1c(Br)c(N2CC3(COC3)C2)cnn1-c1ccccc1 | > 1000 | 
